These results are taken from ChEMBL document CHEMBL4406830, “Galloyl esters of trans-stilbenes are inhibitors of FASN with anticancer activity on non-small cell lung cancer cells” (Eur J Med Chem, 2019).

Molecules are shown by their SMILES. Calls of active or inactive are those of the source. The calls are words filed in the database; no cut-off is given here.

In assay [1] the target is Fatty acid synthase (Homo sapiens) (UniProt P49327). Briefly: Inhibition of FASN in human PC9 cells harboring FASN expression and EGFR delE746-A750 mutant assessed as disruption of AKT/FASN positive feedback loop by measuring FASN expression at 100 uM after 48 hrs in presence of exogenous lipid concentrate by Western immunoblot based densitometric assay relative to control. It counts as cell-based. The method, boiled down:
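PC-9 cells were seeded at 8 × 10^5 per 100 mm dish, attached overnight, then treated 48 h with compound plus chemically defined lipid concentrate. Cells were lysed in RIPA with protease inhibitors and protein quantified by BCA. Lysates were run on 8% SDS-PAGE and blotted to PVDF. Blots were probed for FASN (1:2,000, PBS-T/milk block) and GAPDH. ECL detection; FASN/GAPDH densitometry normalised to untreated control.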
For orientation: Immunoblotting shows a protein as a band on a membrane.

The next assay deals with A549. Briefly: Antiproliferative activity against human A549 cells expressing FASN assessed as reduction in cell viability after 72 hrs by MTS assay. It counts as functional, cell-based. The following applies: A549, 72 h. The method, boiled down: (§1)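 ATCC-sourced cells. H1299, H1650, H1703 and PC-9 were grown in RPMI 1640 with 10% FBS. A549 was grown in high-glucose DMEM with 10% FBS and 1 mM pyruvate. SAEC was grown in BEGM. Cells were seeded at 3 × 10^3 per well (H1650 3.5 × 10^3) and left to attach overnight. Serial dilutions from DMSO stocks were added, 0.1% DMSO final, for 72 h at 37 °C, 5% CO2. Medium was replaced, MTS added, and A490 read after 2 h. IC50 was taken from % viability versus log concentration, 3 experiments.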
For orientation: Tetrazolium assays rely on reduction of a dye to a coloured formazan, in cell work by metabolically active cells.

Assay [2] concerns the target Fatty acid synthase (Homo sapiens) (UniProt P49327). Put plainly: Inhibition of full length human FASN transfected in HeLa cell lysates at 150 uM using acetyl Co-A/malonyl Co-A as substrate preincubated with enzyme for 2 hrs followed by substrate addition measured after 10 mins in presence of NADPH by microplate reader analysis. Conditions: Lysate. It counts as subcellular. In a few lines: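 Human FASN was made by coupled in vitro translation of a FASN plasmid; the legend calls this HeLa cell lysate. Lysate was diluted 3:7 in 100 mM potassium phosphate pH 6.5 with 1 mM EDTA, then preincubated with compound for 2 h at 37 °C. Buffer containing acetyl-CoA (55 µM) and NADPH (330 µM) was added, and the reaction started with malonyl-CoA solution (500 µM). A340 was read at 0 and 10 min, and inhibition taken against untreated lysate. Triplicates.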

Assay [3] shares this target. Put plainly: Inhibition of FASN in human PC9 cells harboring FASN expression and EGFR delE746-A750 mutant assessed as disruption of AKT/FASN positive feedback loop by measuring decrease in ratio of phosphoAKT/AKT expression at 100 uM after 48 hrs by Western immunoblot based densitometric assay relative to control. It counts as cell-based. The method, boiled down: (§2)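 PC-9 cells were seeded at 8 × 10^5 per 100 mm dish and treated 48 h with compound, with or without chemically defined lipid concentrate (vehicle control included). RIPA lysates with protease inhibitors were BCA-quantified and run on 8% SDS-PAGE, then PVDF. Blots were probed for phospho-AKT Ser473 and total AKT (each 1:1,000, TBS-T/milk block). ECL detection; pAKT/AKT densitometry normalised to untreated control.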

Assay [4] can be described thus: Selectivity index, ratio of IC50 for human SAE cells lacking FASN expression to IC50 for human NCI-H1703 cells expressing FASN. In a few lines:
(§3)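 Index is the SAEC IC50 divided by the IC50 in the FASN-expressing NSCLC line. IC50s came from MTS viability after 72 h exposure at 37 °C, 5% CO2, DMSO 0.1% v/v. Absorbance was read at 490 nm after 2 h. The fit was % viability against log concentration, with 4 technical repeats and 3 independent experiments. NSCLC lines were grown in RPMI/10% FBS; SAEC in BEGM.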

In assay [5] the target is Fatty acid synthase (Homo sapiens) (UniProt P49327). Put plainly: Inhibition of FASN in human PC9 cells harboring FASN expression and EGFR delE746-A750 mutant assessed as disruption of AKT/FASN positive feedback loop by measuring ratio of phosphoAKT/AKT expression at 100 uM after 48 hrs in presence of exogenous lipid concentrate by Western immunoblot based densitometric assay relative to control. It counts as cell-based. The method, boiled down: as §2
Fatty acid synthase (Homo sapiens), sequence (P49327 whole entry, looked up): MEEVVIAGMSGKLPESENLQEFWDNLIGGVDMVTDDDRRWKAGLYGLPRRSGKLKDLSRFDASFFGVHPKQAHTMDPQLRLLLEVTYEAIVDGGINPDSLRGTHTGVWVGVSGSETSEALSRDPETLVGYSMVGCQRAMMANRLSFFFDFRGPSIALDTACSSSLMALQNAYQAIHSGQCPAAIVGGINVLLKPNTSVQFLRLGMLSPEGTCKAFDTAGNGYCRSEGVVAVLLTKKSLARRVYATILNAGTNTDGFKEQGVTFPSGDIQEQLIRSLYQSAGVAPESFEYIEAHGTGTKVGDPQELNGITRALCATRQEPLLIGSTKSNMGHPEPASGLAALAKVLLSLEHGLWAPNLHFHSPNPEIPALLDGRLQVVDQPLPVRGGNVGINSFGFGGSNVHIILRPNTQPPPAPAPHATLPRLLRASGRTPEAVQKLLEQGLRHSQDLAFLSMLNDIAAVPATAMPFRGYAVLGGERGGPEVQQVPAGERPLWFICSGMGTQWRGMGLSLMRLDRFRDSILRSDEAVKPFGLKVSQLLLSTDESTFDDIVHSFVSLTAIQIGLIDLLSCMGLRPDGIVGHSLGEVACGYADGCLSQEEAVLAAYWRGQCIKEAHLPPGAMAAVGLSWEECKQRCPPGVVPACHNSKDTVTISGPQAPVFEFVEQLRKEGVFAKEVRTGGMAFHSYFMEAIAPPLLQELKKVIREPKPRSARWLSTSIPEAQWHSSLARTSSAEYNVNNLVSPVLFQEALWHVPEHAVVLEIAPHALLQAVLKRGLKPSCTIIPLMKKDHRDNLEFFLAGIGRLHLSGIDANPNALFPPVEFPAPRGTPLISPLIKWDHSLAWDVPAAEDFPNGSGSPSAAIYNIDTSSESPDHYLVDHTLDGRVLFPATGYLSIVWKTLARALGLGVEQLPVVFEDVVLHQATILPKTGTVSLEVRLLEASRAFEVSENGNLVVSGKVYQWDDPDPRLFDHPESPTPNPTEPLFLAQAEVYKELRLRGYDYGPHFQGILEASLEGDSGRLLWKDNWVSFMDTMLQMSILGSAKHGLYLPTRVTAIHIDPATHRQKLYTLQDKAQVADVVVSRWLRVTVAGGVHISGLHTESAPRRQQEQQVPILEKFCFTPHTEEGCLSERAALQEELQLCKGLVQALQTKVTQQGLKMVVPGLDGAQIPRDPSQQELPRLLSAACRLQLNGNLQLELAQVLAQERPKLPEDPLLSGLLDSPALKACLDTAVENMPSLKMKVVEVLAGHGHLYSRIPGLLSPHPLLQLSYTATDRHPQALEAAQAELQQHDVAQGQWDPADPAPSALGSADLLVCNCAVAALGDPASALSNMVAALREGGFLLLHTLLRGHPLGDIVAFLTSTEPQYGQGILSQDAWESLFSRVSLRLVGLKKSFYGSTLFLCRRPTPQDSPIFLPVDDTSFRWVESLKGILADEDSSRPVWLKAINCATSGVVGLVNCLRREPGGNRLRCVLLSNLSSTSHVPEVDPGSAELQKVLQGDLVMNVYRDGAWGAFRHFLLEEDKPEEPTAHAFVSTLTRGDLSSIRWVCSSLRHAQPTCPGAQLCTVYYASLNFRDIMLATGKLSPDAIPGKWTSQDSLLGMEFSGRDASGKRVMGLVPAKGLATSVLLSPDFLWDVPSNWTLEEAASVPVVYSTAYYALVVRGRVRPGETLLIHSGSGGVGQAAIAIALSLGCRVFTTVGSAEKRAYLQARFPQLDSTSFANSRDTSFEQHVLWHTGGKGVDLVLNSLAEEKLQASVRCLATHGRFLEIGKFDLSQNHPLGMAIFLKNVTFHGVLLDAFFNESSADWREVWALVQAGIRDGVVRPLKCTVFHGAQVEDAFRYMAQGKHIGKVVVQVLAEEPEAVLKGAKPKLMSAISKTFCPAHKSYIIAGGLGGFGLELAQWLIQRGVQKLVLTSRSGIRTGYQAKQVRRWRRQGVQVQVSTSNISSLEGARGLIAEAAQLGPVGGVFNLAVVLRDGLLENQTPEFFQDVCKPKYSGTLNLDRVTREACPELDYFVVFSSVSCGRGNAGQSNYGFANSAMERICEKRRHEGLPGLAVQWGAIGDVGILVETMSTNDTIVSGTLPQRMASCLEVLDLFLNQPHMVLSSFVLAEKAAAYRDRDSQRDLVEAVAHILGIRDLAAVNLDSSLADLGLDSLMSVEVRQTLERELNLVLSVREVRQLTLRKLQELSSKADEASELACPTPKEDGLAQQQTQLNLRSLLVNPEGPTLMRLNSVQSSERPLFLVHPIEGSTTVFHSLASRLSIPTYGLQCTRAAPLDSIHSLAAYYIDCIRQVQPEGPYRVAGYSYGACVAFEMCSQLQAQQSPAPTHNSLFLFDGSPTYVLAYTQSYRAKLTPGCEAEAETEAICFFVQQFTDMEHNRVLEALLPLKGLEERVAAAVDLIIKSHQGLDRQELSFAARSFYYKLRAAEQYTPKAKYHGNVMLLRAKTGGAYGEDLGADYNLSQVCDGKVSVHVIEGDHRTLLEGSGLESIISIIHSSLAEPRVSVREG

The nature of assay [6]: Cytotoxicity against human SAE cells lacking FASN expression assessed as reduction in cell viability after 72 hrs by MTS assay. It counts as cell-based. In a few lines:
as §1

Assay [7] concerns PC-9. Put plainly: Antiproliferative activity against human PC9 cells harboring FASN expression and EGFR delE746-A750 mutant assessed as cell viability at 100 uM after 72 hrs in presence of exogenous lipid concentrate by MTS assay. It counts as functional, cell-based. In a few lines: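 PC-9 cells seeded at 3 × 10^3 cells/100 µL in RPMI 1640 and left to attach overnight. Compound added as for the viability assay, with DMSO at 0.1% v/v. After 6 h at 37 °C and 5% CO2, chemically defined lipid concentrate was added to 2% v/v final. Incubation then continued 72 h. Viability was read by MTS absorbance at 490 nm against untreated cells, in triplicate.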

For assay [8], the target named is Fatty acid synthase (Homo sapiens) (UniProt P49327). Briefly: Inhibition of FASN in human PC9 cells harboring FASN expression and EGFR delE746-A750 mutant assessed as disruption of AKT/FASN positive feedback loop by measuring decrease in FASN expression at 100 uM after 48 hrs by Western immunoblot based densitometric assay relative to control. It counts as cell-based. In a few lines: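 PC-9 or H1703 cells were seeded at 8 × 10^5 per 100 mm dish and treated for 48 h at 1 or 5 µM (or 5, 50 and 100 µM). RIPA lysates were BCA-quantified and run on 8% SDS-PAGE, then transferred to PVDF. Blots were probed for FASN, AKT, phospho-AKT S473 and GAPDH and detected by ECL. Bands were quantified by densitometry and normalised to vehicle control.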

Assay [9] can be described thus: Selectivity index, ratio of IC50 for human SAE cells lacking FASN expression to IC50 for human PC9 cells harboring FASN expression and EGFR delE746-A750 mutant. In a few lines: as §3
Assay [10] can be described thus: Selectivity index, ratio of IC50 for human SAE cells lacking FASN expression to IC50 for human NCI-H1650 cells expressing FASN. The method, boiled down: as §3
The subject of assay [11] is PC-9. Put plainly: Antiproliferative activity against human PC9 cells harboring FASN expression and EGFR delE746-A750 mutant assessed as reduction in cell viability after 72 hrs by MTS assay. It counts as functional, cell-based. The following applies: PC-9, 72 h. In a few lines: as §1
A short description of assay [12]: Selectivity index, ratio of IC50 for human SAE cells lacking FASN expression to IC50 for human NCI-H1299 cells expressing FASN expression. The method, boiled down: as §3
Assay [13] addresses Fatty acid synthase (Homo sapiens) (UniProt P49327). Put plainly: Inhibition of full length human FASN transfected in HeLa cell lysates at 10 uM using acetyl Co-A/malonyl Co-A as substrate preincubated with enzyme for 2 hrs followed by substrate addition measured after 10 mins in presence of NADPH by microplate reader analysis. The following applies: Lysate. It counts as subcellular. The method, boiled down:
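Human FASN was made by in vitro translation from a FASN plasmid. Lysate was diluted 3:7 in 100 mM potassium phosphate, pH 6.5, 1 mM EDTA. It was preincubated with compound (10 µM final) for 2 h at 37 °C. Buffer containing acetyl-CoA (55 µM) and NADPH (330 µM) was added, then the reaction was started with malonyl-CoA (500 µM stock). A340 was read at 0 and 10 min; triplicates.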

The subject of assay [14] is NCI-H1703. Briefly: Induction of apoptosis in human NCI-H1703 cells expressing FASN assessed as increase in late apoptotic cells at 100 uM after 72 hrs by Annexin-V FITC staining/PI-based flow cytometry. It counts as functional, cell-based. The method, boiled down: (§4)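 H1703 or PC-9 cells seeded at 1.5 × 10^5 cells/2 mL in 6-well plates and left to attach overnight. Treated at 100 µM, with a 0.1% DMSO vehicle control, at 37 °C and 5% CO2. Exposure is given as 72 h in the results and 48 h in the methods. Cells were harvested, rinsed in ice-cold PBS, stained with Annexin V-FITC/PI in binding buffer and read by flow cytometry. Early apoptosis was Annexin V+ only; late apoptosis was double positive. Triplicates.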
(Flow cytometry measures light scatter and fluorescence of single cells or particles in a stream.)

For a further assay, the system named is NCI-H1650. Briefly: Antiproliferative activity against human NCI-H1650 cells expressing FASN assessed as reduction in cell viability after 72 hrs by MTS assay. It counts as functional, cell-based. The following applies: NCI-H1650, 72 h. In a few lines: as §1
In the next assay the test system is NCI-H1299. Put plainly: Antiproliferative activity against human NCI-H1299 cells expressing FASN assessed as reduction in cell viability after 72 hrs by MTS assay. It counts as functional, cell-based. Conditions: NCI-H1299, 72 h. In a few lines: as §1
For assay [15], the system named is NCI-H1703. Briefly: Antiproliferative activity against human NCI-H1703 cells expressing FASN assessed as reduction in cell viability after 72 hrs by MTS assay. It counts as functional, cell-based. Conditions: NCI-H1703, 72 h. In a few lines: as §1
Assay [16] relates to PC-9. Briefly: Induction of apoptosis in human PC9 cells harboring FASN expression and EGFR delE746-A750 mutant at 100 uM after 72 hrs by Annexin-V FITC/PI staining-based flow cytometry. It counts as functional, cell-based. The method, boiled down: as §4
Assay [17] in a line: Selectivity index, ratio of IC50 for human SAE cells lacking FASN expression to IC50 for human A549 cells expressing FASN. In a few lines:
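The ratio IC50(SAEC)/IC50(NSCLC line) was calculated from 72 h MTS viability IC50 values.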

As a reminder, the IC50 is the concentration at which inhibition is half-maximal. As to `O=C(O[C@@H]1Cc2c(O)cc(O)cc2O[C@@H]1c1cc(O)c(O)c(O)c1)c1cc(O)c(O)c(O)c1` [EPIGALOCATECHIN GALLATE], the Ratio in assay [1] is 0.89; in [3] it was 0.14; in assay [5], 0.67; in [8] it was 0.06. For the same molecule, the IC50 in the assay on A549 turned out to be 185 µM; in assay [6], 110 µM; in the assay with PC-9 [11] it was 77.4 µM; with NCI-H1650 it was 24.8 µM; with NCI-H1299, 20.6 µM; in the assay with NCI-H1703 [15], 17.1 µM. Further, the inhibition result in [2] was “Active”. The “Ratio IC50” value is given as 6.4 in assay [4]; 1.4 in assay [9]; 4.4 in assay [10]; 5.3 in assay [12]; 0.6 in assay [17]. Further, the inhibition entry (with PC-9 [7]; in [13]) was “inactive” each time. The outcome with NCI-H1703 [14] and in the assay on PC-9 [16] was Active.
